# From PubChem BioAssay
# Hits are enriched below; roughly 3.3% of the tested compounds scored in any of these assays.
# Myeloid diff 2: compounds promoting myeloid differentiation; ER-HoxA9 myeloid progenitors, lysozyme-GFP differentiation, flow cytometry; calls only at 10 µM; 360,000 compounds, 1% hits; AID 624256;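 active = normalized GFP-positive differentiation at or above the plate's own cutoff, the solvent-only control mean plus 3 SD; inconclusive = no clear call, values can overlap the other calls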;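 also: cells exposed to compound for four days before flow analysis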
# Arr AP2 block: blocks beta-arrestin peptide binding to AP2 adaptin; 340,000 compounds, 0.31% hits; FITC-arrestin peptide / GST-AP2 beads, flow cytometry; AP2 beta2 appendage carries R879A mutation; AID 504490; inhibition, % at 10 µM;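 active = inhibition above a set limit, near 3 SD of compounds lacking own fluorescence, cut at about 54% in these data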;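 also: plate controls were DMSO wells for no effect and 5 µM unlabelled arrestin peptide for full effect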
#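 Assay system: GST-AP2 R879A bound to glutathione beads, E. coli-expressed; Medium: PBS with 0.05% Tween 20 and 0.1% BSA; Also added: fluorescein-tagged arrestin peptide at 50 nM final; Timing: 12 min plus 1 h, RT; Measured by: flow cytometry, FL1 (488/535 nm); Evaluation: percent drop in bead-associated FITC signal.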
# Granule exo inh: blocks lytic granule exocytosis; 360,000 compounds, 0.66% hits; TALL-104 LAMP-1 surface exposure, flow cytometry; cells stimulated with thapsigargin and PMA; inhibition, % at 10 µM;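 active = inhibition above about 55%, limit read from the data; inconclusive = no clear call, values can overlap the other calls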
# ATG4B inhibitor: inhibitors of human ATG4B cysteine protease; 340,000 compounds, 0.51% hits; ATG4B cleavage of LC3-PLA2, NBD-HPC fluorescence, 1 h; AID 504462; inhibition, % at 8.33 µM; in the data active = inhibition above about 40%
# Target sequence (Q9Y4P1 whole entry, looked up): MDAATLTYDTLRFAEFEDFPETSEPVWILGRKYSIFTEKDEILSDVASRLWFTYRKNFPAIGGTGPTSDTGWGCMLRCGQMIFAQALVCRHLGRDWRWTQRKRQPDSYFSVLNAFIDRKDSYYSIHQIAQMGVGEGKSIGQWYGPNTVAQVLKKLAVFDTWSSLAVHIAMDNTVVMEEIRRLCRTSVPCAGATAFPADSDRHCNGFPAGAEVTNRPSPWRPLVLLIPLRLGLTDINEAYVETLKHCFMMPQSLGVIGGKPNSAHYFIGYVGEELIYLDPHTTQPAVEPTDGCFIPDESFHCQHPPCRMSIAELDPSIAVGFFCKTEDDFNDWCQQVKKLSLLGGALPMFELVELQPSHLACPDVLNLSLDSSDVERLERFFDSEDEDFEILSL
# CendR NRP1 mod: modulators of CendR peptide binding to human neuropilin-1; inhibition, % at 25 µM; 360,000 compounds, 0.85% hits; O14786; FAM-RPARPAR peptide binding to NRP-1, fluorescence polarization;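 active = inhibition or corrected inhibition above about 18%, plus a signal ratio from 0.5 to 1.5, limit read from the data, passing the limit was not always enough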
# ABCB6 inh 2: inhibitors of human ABC transporter ABCB6. K562-ABCB6 porphyrin accumulation, flow cytometry, 1 h; stronger effect = lower value. fluorescence ratio to DMSO, % at 10 µM. 360,000 compounds, 0.19% hits;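 active = fluorescence ratio to DMSO below 75%, the collection mean minus 3 SD; inconclusive = too few cells collected in the well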;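 also: signal is porphyrin accumulated inside mitochondria; 100% equals median channel fluorescence of DMSO control wells; lower ratio means ABCB6 inhibition with less porphyrin fluorescence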
# Granule exo CP1: blocks lytic granule exocytosis; shares compounds with Granule exo inh; TALL-104 cells, LAMP-1 externalization, flow cytometry; stimulated with PMA plus thapsigargin; inhibition, % at 10 µM; 1,500 compounds, 11% hits; AID 651954; in the data active = inhibition above about 60%;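 also: 0% = stimulated vehicle wells and 100% = unstimulated wells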
# An asterisk follows results filed as active; i = inactive; ? = inconclusive; · = not tested or not shown.
SMILES,Myeloid diff 2,Arr AP2 block,Granule exo inh,ATG4B inhibitor,CendR NRP1 mod,ABCB6 inh 2,Granule exo CP1
COCCn1c(SCc2cccc(F)c2)nc2cc(C(=O)OC)ccc2c1=O,i,-22,75*,-10,7,99,-12
O=C(NCc1cccnc1)/C(=C\c1ccc(-c2ccc(Br)cc2)o1)S(=O)(=O)c1ccccc1,·,27,83*,-5,-8,101,54
c1cc(-c2ccc3nncn3c2)ccc1CN1CCOCC1,i,·,-9,·,-15,99,·
CCOC(=O)c1c(C)[nH]c(C)c1C(=O)COC(=O)c1ccc(Cl)nc1,i,-8,0,-9,17,98,·
COc1ccc(CN(C)CCCn2cnc3c(OCc4ccccc4)ncnc32)cc1,i,-13,-2,2,-6,98,·
Cn1cc(Cc2ccc(C(=O)N3CCOCC3)cn2)c2ccccc21,i,·,0,·,4,101,·
O=C(c1ccco1)N1CCC(c2nc(-c3ccccc3Cl)no2)CC1,i,2,100*,-5,-4,95,-5
Cc1ccc(-c2nc(C(=O)NCCCN3CCOCC3)cc3c2[nH]c2ccccc23)cc1,i,5,56*,-31,-9,94,18
CC1=NN(C(=S)Nc2ccccc2)C(c2ccccc2)C1 (centres undefined),i,-2,0,-9,-6,99,·
O=C(CSC1=Nc2ccccc2C2=NC(CC(=O)N3CCN(c4ccccc4)CC3)C(=O)N12)NCC1CCCO1 (centres undefined),i,16,-17,-17,-24,98,·
CC12CCC(=O)N1C(C(=O)OCC(=O)Nc1cccc(S(=O)(=O)N3CCCCCC3)c1)CS2 (centres undefined),i,3,-2,-7,-6,96,·
CCNc1nc(-c2sc(NC(=O)C(C)(C)C)nc2C)c(-n2cc(-c3ccccc3)nn2)s1,i,·,79*,·,13,107,58
CNc1cncc(C(=O)O)c1,i,-5,-14,5,8,113,·
Cc1ccc([C@@H]2[C@@H]3C(=O)N(C)C(=O)[C@@H]3[C@]3(Cc4ccccc4)C(=O)N(Cc4ccccc4)CC(=O)N23)o1,i,3,-13,0,7,102,·
O=C(O)c1nn(CCOc2cccc(Br)c2)c(=O)c2ccccc12,i,47,73*,-6,8,100,-2
O=C(CN1C(=O)/C(=C\c2cccc(Br)c2)Oc2ccccc21)NCCCN1CCOCC1,i,5,64*,-2,8,100,96*
CCC1(C)CC2(CCCN(CCC(O)(c3ccccc3)c3ccccc3)C2)CCO1 (centres undefined),i,9,58*,-9,-1,97,-11
CCOC(=O)c1c(C)oc2c1c(C(c1cccnc1)N1CCOCC1)c(O)c1ccccc12 (centres undefined),i,-5,98*,-12,-18,105,83*
COc1ccc(C(C(=O)NCc2ccccc2)N(C(=O)c2snc(C(N)=O)c2N)c2ccccc2OC)cc1 (centres undefined),i,-4,65*,-1,1,97,-5
Cc1nn(CC(=O)NCCCN2CCC(Cc3ccccc3)CC2)c(=O)c2cc(-c3ccccc3)nn12,i,31,87*,-8,15,101,3
O=C(CSc1nccn(-c2cccc(F)c2)c1=O)Nc1ccc(Cl)cc1F,i,-1,76*,-5,-9,100,-10
CCn1nc(C(=O)OCC(=O)c2c[nH]c3ccccc23)c2ccccc2c1=O,i,-10,-3,-12,-7,99,·
O=C(c1ccc([N+](=O)[O-])cc1)N1CCN(Cc2ccccc2[N+](=O)[O-])CC1,i,6,0,-2,-2,102,·
C=CCn1c(SCC(=O)c2ccc(OC)cc2)nnc1-c1cc2cccc(OC)c2o1,i,-5,-12,-3,-9,92,·
CCOC(=O)/C(=C(/C)N)C1CC(=O)NC1=O (centres undefined),i,·,3,·,1,98,·
SMILES,Myeloid diff 2,Arr AP2 block,Granule exo inh,ATG4B inhibitor,CendR NRP1 mod,ABCB6 inh 2,Granule exo CP1
COc1ccc(CC(=O)NC(=S)Nc2cccc(CO)c2)cc1,i,12,-16,-11,-3,100,·
CCOC(=O)c1nnc(-c2ccc(C)cc2)nc1Sc1ccccc1Cl,i,6,79*,2,-3,93,13
CCC1=[N+](CC(=O)c2ccc(C)cc2)CCn2cccc21,i,16,-1,5,-8,101,·
CC(=O)c1c(C)n(-c2cccc(Cl)c2)c2ccc(O)cc12,i,15,81*,-12,0,86,-2
Fc1cccc(Cc2c(-c3ccco3)nc3ccc(Br)cn23)c1,i,·,59*,·,-47,100,-1
Cc1cc(-c2ccccc2)nc2cc(C(=O)N(Cc3ccccc3)Cc3ccccc3)nn12,i,-1,80*,2,-6,104,-2
Cc1oc(-c2ccccc2)cc1C(=O)Nc1cccc(C(=O)O)c1,i,-2,1,-2,-6,110,·
O=C(Nc1ccccc1Cl)c1sccc1-c1ccccc1,i,6,81*,5,5,95,-5
COc1ccc(OCCCC(=O)N2CCCc3ccccc32)cc1,i,6,-1,5,7,92,·
Cc1ccccc1CNC(=O)c1ccc2nc([C@@H]3O[C@H](CO)[C@H](O)[C@H](O)[C@H]3O)[nH]c2c1,i,·,-10,·,6,101,·
COc1ccc(S(=O)(=O)Nc2ccc(O)c3ccccc23)cc1,i,25,87*,-12,-17,107,6
COc1ccc2sc(N(CCCN(C)C)C(=O)c3ccc(S(=O)(=O)N4CCc5ccccc5C4)cc3)nc2c1,?,-13,76*,8,8,95,84*
COc1cc(/C=C/C(=O)c2c(O)ccc3c(C)cc(=O)oc23)ccc1O,i,-6,-6,3,12,93,·
COC(=O)[C@H]1[C@H](CCc2ccccc2)NC(=O)N(Cc2ccccc2)[C@@H]1C,i,-5,0,1,6,96,·
Oc1ccccc1N1CCN(c2ccc3ccccc3n2)CC1,i,-2,66*,17,3,100,-14
COc1ccc(N/C=C\C(=O)c2ccc3c(c2)OCO3)cc1OC,i,4,0,-21,-9,100,·
COc1ccc(-c2sc3ccccc3c2-c2ccc(O)cc2)cc1,i,-7,7,12,4,95,·
COc1ccc(N2CCN(C(=O)COC(=O)/C=C/c3ccc(OC(F)F)cc3)CC2)cc1,·,8,-1,-4,7,89,·
C[C@@H]1CN([C@@H](C)CO)C(=O)c2cc(NS(C)(=O)=O)ccc2O[C@@H]1CN(C)Cc1ccc(C(F)(F)F)cc1,i,-1,62*,4,2,100,-15
COc1ccc(OC)c(NC(=O)Nc2ccc(O)c3ccccc23)c1,?,36,82*,-12,25*,95,-9
